{
  "source": "paper PMC9050161",
  "about": "(RSC Advances, 2020)",
  "key": {"MRP4": {"target": "MRP4 (Homo sapiens, UniProt O15439)", "sequence (O15439 whole entry)": "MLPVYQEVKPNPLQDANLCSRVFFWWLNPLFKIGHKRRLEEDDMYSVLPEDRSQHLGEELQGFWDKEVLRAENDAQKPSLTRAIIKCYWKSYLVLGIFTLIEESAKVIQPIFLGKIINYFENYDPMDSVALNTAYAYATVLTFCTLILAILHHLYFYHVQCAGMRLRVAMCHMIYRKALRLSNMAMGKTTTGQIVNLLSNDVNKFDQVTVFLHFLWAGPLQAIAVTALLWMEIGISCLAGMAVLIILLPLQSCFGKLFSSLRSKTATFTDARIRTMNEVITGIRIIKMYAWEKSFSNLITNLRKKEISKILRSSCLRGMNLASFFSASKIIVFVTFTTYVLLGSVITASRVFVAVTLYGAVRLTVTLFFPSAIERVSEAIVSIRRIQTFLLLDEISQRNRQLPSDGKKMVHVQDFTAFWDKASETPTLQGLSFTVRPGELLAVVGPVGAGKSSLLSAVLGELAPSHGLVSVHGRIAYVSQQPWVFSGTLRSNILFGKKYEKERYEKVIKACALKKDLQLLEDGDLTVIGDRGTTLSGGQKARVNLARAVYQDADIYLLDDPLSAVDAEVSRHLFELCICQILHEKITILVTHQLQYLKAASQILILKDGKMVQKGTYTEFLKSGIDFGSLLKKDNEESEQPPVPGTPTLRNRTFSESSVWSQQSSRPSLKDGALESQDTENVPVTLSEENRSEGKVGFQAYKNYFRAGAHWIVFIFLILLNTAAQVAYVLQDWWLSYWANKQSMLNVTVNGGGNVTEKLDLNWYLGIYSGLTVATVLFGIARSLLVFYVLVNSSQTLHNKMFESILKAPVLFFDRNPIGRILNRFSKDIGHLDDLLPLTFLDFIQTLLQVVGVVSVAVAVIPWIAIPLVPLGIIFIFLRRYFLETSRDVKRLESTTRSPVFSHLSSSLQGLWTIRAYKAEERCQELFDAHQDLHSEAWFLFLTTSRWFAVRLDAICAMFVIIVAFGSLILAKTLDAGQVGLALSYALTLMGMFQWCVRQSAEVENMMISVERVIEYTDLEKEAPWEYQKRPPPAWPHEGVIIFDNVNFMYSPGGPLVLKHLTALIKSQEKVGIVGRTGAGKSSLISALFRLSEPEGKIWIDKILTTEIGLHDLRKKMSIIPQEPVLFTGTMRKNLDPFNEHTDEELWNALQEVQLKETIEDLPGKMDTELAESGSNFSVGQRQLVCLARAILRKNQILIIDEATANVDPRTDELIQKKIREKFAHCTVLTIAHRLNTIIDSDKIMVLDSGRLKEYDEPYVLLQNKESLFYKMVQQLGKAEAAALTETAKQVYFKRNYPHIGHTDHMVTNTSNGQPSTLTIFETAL", "experiment": "M2 excretion in HeLa1A9 cells after shRNA knock-down of MRP4", "format": "cell-based", "details": "MRP4 silencing", "outline": "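shRNA plasmid against BCRP, MRP1, MRP3 or MRP4 transfected into UGT1A9-expressing HeLa cells, then exposed to 5 μM test compound in HBSS. Medium sampled at 30–120 min with replacement; cells collected at 120 min. UHPLC gave extracellular and intracellular glucuronide, excretion rate, efflux clearance (excretion rate/intracellular concentration) and fraction metabolized (fmet), each compared with control. Triplicate.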"}, "p110γ": {"test_system": "p110γ", "details": "cited from earlier work"}, "CYP2C19": {"target": "CYP2C19 (Homo sapiens, UniProt P33261)", "sequence (P33261 whole entry)": "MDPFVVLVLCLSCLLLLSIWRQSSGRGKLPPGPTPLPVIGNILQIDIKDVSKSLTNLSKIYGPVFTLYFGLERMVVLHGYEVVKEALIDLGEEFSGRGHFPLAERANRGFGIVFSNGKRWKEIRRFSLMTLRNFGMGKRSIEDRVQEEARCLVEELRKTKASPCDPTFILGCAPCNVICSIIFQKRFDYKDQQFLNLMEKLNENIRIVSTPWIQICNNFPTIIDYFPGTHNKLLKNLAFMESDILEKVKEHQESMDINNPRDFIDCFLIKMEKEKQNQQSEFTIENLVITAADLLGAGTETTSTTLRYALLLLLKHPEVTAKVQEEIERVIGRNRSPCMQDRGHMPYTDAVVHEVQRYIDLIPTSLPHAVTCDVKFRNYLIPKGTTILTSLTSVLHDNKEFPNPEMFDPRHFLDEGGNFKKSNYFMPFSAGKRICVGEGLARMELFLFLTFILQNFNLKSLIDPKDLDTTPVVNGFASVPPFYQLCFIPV", "experiment": "Inhibition of CYP2C19", "format": "biochemical", "outline": "(§1)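 Recombinant human CYPs at 0.1 mg mL−1 protein, each with its probe substrate near Km: coumarin 100 μM (2A6), bupropion 100 μM (2B6), paclitaxel 60 μM (2C8), tolbutamide 200 μM (2C9), mephenytoin 100 μM (2C19), chlorzoxazone 200 μM (2E1). Incubated at 37 °C with or without test compound at 1, 10 or 100 μM. UHPLC-TQD-MS read-out; triplicate.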"}, "p110α": {"test_system": "p110α", "details": "cited from earlier work"}, "UGT1A4": {"target": "UGT1A4 (Homo sapiens, UniProt P22310)", "sequence (P22310 29-534)": "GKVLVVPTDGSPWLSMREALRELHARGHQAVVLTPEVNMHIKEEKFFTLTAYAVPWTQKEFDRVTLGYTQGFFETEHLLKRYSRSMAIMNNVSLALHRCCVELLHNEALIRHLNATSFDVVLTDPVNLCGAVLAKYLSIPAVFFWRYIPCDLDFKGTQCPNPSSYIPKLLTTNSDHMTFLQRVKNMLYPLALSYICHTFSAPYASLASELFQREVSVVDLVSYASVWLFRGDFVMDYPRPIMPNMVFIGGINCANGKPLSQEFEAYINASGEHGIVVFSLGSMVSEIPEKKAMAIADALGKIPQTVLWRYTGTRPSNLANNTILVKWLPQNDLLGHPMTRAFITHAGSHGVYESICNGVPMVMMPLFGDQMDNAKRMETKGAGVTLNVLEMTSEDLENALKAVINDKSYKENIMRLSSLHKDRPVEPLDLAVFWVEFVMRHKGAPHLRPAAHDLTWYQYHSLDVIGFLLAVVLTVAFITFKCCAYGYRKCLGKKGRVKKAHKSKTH", "experiment": "Activation of UGT1A4", "format": "biochemical", "outline": "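Recombinant human UGT1A4 with trifluoperazine (TFP) as substrate for N-glucuronidation, at various TFP concentrations with or without test compound. Triplicate. Data fitted to a mechanistic two-site model assuming a reaction site and an allosteric site.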"}, "CYP2A6": {"target": "CYP2A6 (Homo sapiens, UniProt P11509)", "sequence (P11509 whole entry)": "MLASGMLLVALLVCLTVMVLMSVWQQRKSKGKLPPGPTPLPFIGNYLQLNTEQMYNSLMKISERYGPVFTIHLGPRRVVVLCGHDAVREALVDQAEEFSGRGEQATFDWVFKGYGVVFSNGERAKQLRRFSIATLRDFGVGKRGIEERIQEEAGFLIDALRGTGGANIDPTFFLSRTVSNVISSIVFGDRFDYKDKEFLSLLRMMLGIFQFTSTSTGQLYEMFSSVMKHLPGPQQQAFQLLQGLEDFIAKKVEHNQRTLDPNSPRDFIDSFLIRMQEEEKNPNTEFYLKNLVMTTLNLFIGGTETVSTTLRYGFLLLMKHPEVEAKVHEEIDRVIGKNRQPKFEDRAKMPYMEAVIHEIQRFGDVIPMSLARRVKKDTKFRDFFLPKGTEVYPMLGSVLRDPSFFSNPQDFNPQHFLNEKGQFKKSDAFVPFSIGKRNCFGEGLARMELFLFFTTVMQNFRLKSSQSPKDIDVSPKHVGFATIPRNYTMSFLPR", "experiment": "Inhibition of CYP2A6", "format": "biochemical", "details": "PI-103 1, 10 and 100 μM", "outline": "as §1"}, "UGT2B4": {"target": "UGT2B4 (Homo sapiens, UniProt P06133)", "sequence (P06133 24-528)": "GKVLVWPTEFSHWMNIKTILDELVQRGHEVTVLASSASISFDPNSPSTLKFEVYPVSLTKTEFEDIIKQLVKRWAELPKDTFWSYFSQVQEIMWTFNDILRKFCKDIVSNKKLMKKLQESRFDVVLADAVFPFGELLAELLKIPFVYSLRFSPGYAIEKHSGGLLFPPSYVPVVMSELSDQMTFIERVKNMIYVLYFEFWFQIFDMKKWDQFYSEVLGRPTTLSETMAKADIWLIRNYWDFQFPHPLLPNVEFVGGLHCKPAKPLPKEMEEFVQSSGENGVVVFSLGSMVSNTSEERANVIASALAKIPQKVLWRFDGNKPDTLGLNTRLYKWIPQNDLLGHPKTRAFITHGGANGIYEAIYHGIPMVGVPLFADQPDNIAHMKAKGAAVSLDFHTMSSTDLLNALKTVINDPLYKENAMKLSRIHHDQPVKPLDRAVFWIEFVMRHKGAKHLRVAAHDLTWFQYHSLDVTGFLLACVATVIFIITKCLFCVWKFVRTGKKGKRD", "experiment": "Inhibition of UGT2B4", "format": "biochemical", "details": "PI-103 1, 10 and 100 μM", "outline": "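Recombinant human UGTs screened with probe substrates: β-estradiol for UGT1A1, propofol for 1A9, and 4-methylumbelliferone for 1A3, 1A6, 1A7, 1A8, 1A10, 2B4, 2B7, 2B10, 2B15 and 2B17. Incubated at 37 °C without (control) or with test compound at 1, 10 or 100 μM. Glucuronide formation measured relative to control; triplicate.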"}},
  "data": [
    {"smiles": "Oc1cccc(-c2nc(N3CCOCC3)c3oc4ncccc4c3n2)c1", "note": "[PI-103]", "values": [
      {"measurement": "decrease in fmet value of PI-103", "setting": "MRP4", "value": 33.8, "unit": "%"},
      {"measurement": "IC50", "setting": "p110γ", "value": 0.15, "unit": "µM"},
      {"measurement": "IC50", "setting": "CYP2C19", "value": "0.59 ± 0.06", "unit": "µM"},
      {"measurement": "Ki", "setting": "CYP2C19", "value": "0.53 ± 0.03", "unit": "µM"},
      {"measurement": "residual activity", "setting": "CYP2C19; CYP2C19, 100 μM PI-103", "value": "14.67 % of the negative control"},
      {"measurement": "Type of inhibition", "setting": "CYP2C19; CYP2C19, mephenytoin", "value": "Noncompetitive"},
      {"measurement": "IC50", "setting": "p110α", "value": "[…]"},
      {"measurement": "Ki", "setting": "UGT1A4", "value": 13.8, "unit": "µM"},
      {"measurement": "maximal rate change (activation of UGT1A4)", "setting": "UGT1A4; TFP-N-glucuronidation", "value": 1.6, "unit": "fold"},
      {"measurement": "inhibitory effect", "setting": "CYP2A6", "value": "negligible or weak"},
      {"measurement": "inhibitory effect", "setting": "UGT2B4", "value": "negligible"}
    ]}
  ]
}
